For assay [1], the system named is human neutrophils. Briefly: Desensitization of human neutrophil chemotaxis toward WKYMVm. It is filed as cell-based. The settings on record: 0.5 h, read-out: Chemotaxis IC50.
For assay [2], the system named is CFA-induced rheumatoid arthritis in rats. As to the kind of experiment: Incapacitance test in CFA-induced rheumatoid arthritis. Type of assay: in vivo, rat. The settings on record: for Δ Weight (incapacitance test): day 14 after CFA.
For assay [3], the system named is human neutrophils. Briefly: Human neutrophil chemotaxis. Type of assay: cell-based. The settings on record: read-out: Chemotaxis EC50. An outline of the steps: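 Neutrophils from healthy-donor blood purified by dextran sedimentation, Histopaque 1077 gradient and hypotonic red-cell lysis, then washed twice into Ca/Mg-free HBSS; preparations >95% pure by light microscopy and >98% viable by trypan blue.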

Assay [4] concerns the target T1, FPR2 (Homo sapiens, UniProt P25090).
T1 sequence (P25090 1-351): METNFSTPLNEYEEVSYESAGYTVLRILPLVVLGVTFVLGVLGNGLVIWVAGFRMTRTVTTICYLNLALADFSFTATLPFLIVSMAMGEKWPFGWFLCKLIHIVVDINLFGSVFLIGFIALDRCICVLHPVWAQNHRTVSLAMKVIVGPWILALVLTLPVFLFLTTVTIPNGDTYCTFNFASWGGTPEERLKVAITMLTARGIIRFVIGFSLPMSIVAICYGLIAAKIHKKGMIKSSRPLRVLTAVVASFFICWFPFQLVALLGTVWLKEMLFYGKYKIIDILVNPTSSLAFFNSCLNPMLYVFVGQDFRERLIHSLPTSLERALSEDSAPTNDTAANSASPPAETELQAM
Briefly: Ca2+ mobilization in FPR2-transfected HL60 cells. Type of assay: cell-based.

Assay [5] deals with CFA-induced rheumatoid arthritis in rats. As to the kind of experiment: Paw pressure test in CFA-induced rheumatoid arthritis. It is filed as in vivo, rat.
Assay [6] addresses T2, FPR1 (Homo sapiens, UniProt P21462).
T2 sequence (P21462 1-350): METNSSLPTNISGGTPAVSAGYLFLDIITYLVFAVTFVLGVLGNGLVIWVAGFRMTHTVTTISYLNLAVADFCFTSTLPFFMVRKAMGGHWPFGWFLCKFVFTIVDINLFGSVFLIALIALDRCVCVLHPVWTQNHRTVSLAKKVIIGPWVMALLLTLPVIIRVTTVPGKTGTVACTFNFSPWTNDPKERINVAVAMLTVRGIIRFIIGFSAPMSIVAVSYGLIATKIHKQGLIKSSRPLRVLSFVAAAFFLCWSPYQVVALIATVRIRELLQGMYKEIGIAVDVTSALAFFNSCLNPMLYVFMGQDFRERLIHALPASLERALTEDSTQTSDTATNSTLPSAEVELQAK
As to the kind of experiment: Ca2+ mobilization in FPR1-transfected HL60 cells. It is filed as cell-based. A general note: A change in cytosolic calcium serves as a functional read-out for many receptors and channels.

The test system of assay [7] is collagen-induced arthritis and antigen-induced arthritis. The note with it: 30 mg/kg i.p., mice, both models; cited from earlier work.
For assay [8], the target named is T1, FPR2. The note with it: read-out: FPR2 EC50; EC10; cited from earlier work.
The target of assay [9] is T2, FPR1. The note with it: read-out: FPR1 EC50; EC10; cited from earlier work.
The next assay deals with FPR3. The note with it: read-out: FPR3 EC50; EC10; cited from earlier work.

Read-outs that look alike come from different tables or passages of the source.

Turning to `COc1cccc(-c2cc(C#N)c(=O)n(CC(=O)Nc3ccc(Br)cc3)c2C)c1` [Compound 2a, N-(4-Bromophenyl)-2-[3-cyano-5-(3-methoxyphenyl)-6-methyl-2-oxopyridin-1(2H)-yl]acetamide], the IC50 (as a rule, the concentration that gives 50% inhibition) with human neutrophils [1] worked out at 6100 ± 1100 nM. In [2] (10 and 30 mg/kg p.o., between 15 and 60 min after administration), the “effect on postural unbalance (incapacitance test)” value was “significantly reduced the postural unbalance”. The EC50 (usually the concentration needed to bring the measured effect to its halfway point) in the assay with human neutrophils [3] turned out to be 20 ± 4 nM. Moreover, the “preference for FPR2 versus FPR1” value at FPR2 [4] (ratio of EC50 values) is 10 fold. Besides, the “effect on pain threshold (paw pressure test)” value in assay [5] (10 mg/kg p.o., day 14 after CFA) was “effective between 30 and 60 min”. In addition, the “pain threshold (paw pressure test)” value in assay [5] (30 mg/kg p.o., day 14 after CFA, 15 to 45 min, CFA + vehicle 37.5 ± 1 g) stood at 63.3 ± 2 g.
On to `COc1ccc(-c2cc(C#N)c(=O)n(CC(=O)Nc3ccc(Br)cc3)c2C)cc1` [Compound 2b, N-(4-Bromophenyl)-2-[3-cyano-5-(4-methoxyphenyl)-6-methyl-2-oxopyridin-1(2H)-yl]acetamide], for which the EC50 came to 1000 ± 200 nM at FPR1 [6] and 480 ± 80 nM on FPR2 [4].
Take `COc1ccc(-c2cc(C#N)c(=O)n(CC(=O)Nc3ccc(Br)cc3)c2C)cc1OC` [Compound 2c, N-(4-Bromophenyl)-2-[3-cyano-5-(3,4-dimethoxyphenyl)-6-methyl-2-oxopyridin-1(2H)-yl]acetamide]: the IC50 in the assay with human neutrophils [1] is 18800 ± 3200 nM. Moreover, the EC50 in the assay on human neutrophils [3] stood at 60 ± 15 nM; at FPR1 [6], 33200 ± 4900 nM; at FPR2 [4], 600 ± 200 nM.
Turning to `CCOC(=O)c1cc(C#N)c(=O)n(CC(=O)Nc2ccc(Br)cc2)c1C` [Compound 2d, 1-[(4-Bromophenylcarbamoyl)-methyl]-5-cyano-2-methyl-6-oxo-1,6-dihydropyridine-3-carboxylic acid ethyl ester], the IC50 in the assay with human neutrophils [1] stood at 8400 ± 1200 nM. Moreover, the EC50 in the assay on human neutrophils [3] is 13 ± 1 nM; on FPR1 [6] (read-out: FPR1-HL60 EC50, Ca2+ mobilization, mean of three independent experiments, N.A. = no activity (efficacy < 20% and EC50 < 50 μM as printed)), 3000 nM.
In the case of `CCOC(=O)c1cc(C(=O)Nc2cccc(OC)c2)c(=O)n(CC(=O)Nc2ccc(Br)cc2)c1C` [Compound 6a, 1-[(4-Bromophenylcarbamoyl)methyl]-5-(3-methoxyphenylcarbamoyl)-2-methyl-6-oxo-1,6-dihydropyridine-3-carboxylic acid ethyl ester], the EC50 at FPR1 [6] turned out to be 400 ± 100 nM; on FPR2 [4] it was 28900 ± 2700 nM. For the same compound, the “preference for FPR1” value on FPR1 [6] (FPR1 versus FPR2 EC50) is given as “about 72 fold”.
For `CCOC(=O)c1cc(C(=O)Nc2ccc(OC)cc2)c(=O)n(CC(=O)Nc2ccc(Br)cc2)c1C` [Compound 6b, 1-[(4-Bromophenylcarbamoyl)methyl]-5-(4-methoxyphenylcarbamoyl)-2-methyl-6-oxo-1,6-dihydropyridine-3-carboxylic acid ethyl ester], the EC50 is 7900 ± 1400 nM on FPR1 [6] and 16400 ± 3300 nM at FPR2 [4].
`COc1cccc(NC(=O)c2cc(-c3ccncc3)c(C)n(CC(=O)Nc3ccc(Br)cc3)c2=O)c1` [Compound 6c, 1-[(4-Bromophenylcarbamoyl)methyl]-2-methyl-6-oxo-1,6-dihydro-[3,4′]bipyridinyl-5-carboxylic acid (3-methoxyphenyl) amide]: the EC50 on FPR1 [6] came to 1400 ± 400 nM; on FPR2 [4], 1800 ± 210 nM.
The like results for `COc1cccc(NC(=O)c2cc(C#N)c(=O)n(CC(=O)Nc3ccc(Br)cc3)c2C)c1` [Compound 9a, 1-[(4-Bromophenylcarbamoyl)methyl]-5-cyano-2-methyl-6-oxo-1,6-dihydro-pyridine-3-carboxylic acid (3-methoxyphenyl) amide] were, in that order, 3900 ± 1200 nM and 310 ± 90 nM.
For `COc1ccc(NC(=O)c2cc(C#N)c(=O)n(CC(=O)Nc3ccc(Br)cc3)c2C)cc1` [Compound 9b, 1-[(4-Bromophenylcarbamoyl)methyl]-5-cyano-2-methyl-6-oxo-1,6-dihydro-pyridine-3-carboxylic acid (4-methoxyphenyl) amide], the values for the EC50 on FPR1 [6] and on FPR2 [4] were 960 ± 390 nM and 440 ± 120 nM, respectively.
With `CCCn1ccc(=O)n(CC(=O)Nc2ccc(Br)cc2)c1=O` [Compound 11d, N-(4-Bromophenyl)-2-(2,6-dioxo-3-propyl-3,6-dihydropyrimidin-1(2H)-yl)acetamide], the EC50 on FPR1 [6] stood at 5500 ± 1600 nM; on FPR2 [4], 4100 ± 1300 nM.
On to `CC(C)c1c(NC(=O)Nc2ccc(Cl)cc2)c(=O)n(-c2ccccc2)n1C` [Cpd43], for which, in [7], the “effect on arthritis disease severity” value was “significantly reduced disease severity”.
For `COc1cccc(Nc2c(C(C)=O)c(C)nn(CC(=O)Nc3ccc(Br)cc3)c2=O)c1` [EC10], the EC50 at FPR2 [8] was 170 nM; on FPR1 [9] it was 45 nM; with FPR3, 210 nM. Besides, the “Δ Weight (incapacitance test)” value in [2] (10 and 30 mg/kg p.o., 15 to 60 min, CFA + vehicle 62.8 ± 3.1 g) is given as 40.2 ± 1.1 g. Further, the “effect on pain threshold (paw pressure test)” value in [5] (10 and 30 mg/kg p.o., between 15 and 60 min, similar efficacy as EC3) was “increased the pain threshold”.
With `CC(C)Cc1ccc(C(C)C(=O)O)cc1` (centres unmarked) [Ibuprofen, ibuprofen, reference compound], in assay [2] (100 mg kg−1 p.o., 15 to 30 min, CFA + vehicle 62.6 ± 2.5 g), the “Δ Weight (incapacitance test)” value worked out at 34.7 ± 6.1 g.
